# Results collected from several papers.
# Protocols differ between the studies behind these lines.
# Target: Death-associated protein kinase 2 (DAPK2, Homo sapiens, UniProt Q9UIK4)
SMILES,test,setting,quantity,value
COc1cc(Nc2ncc(F)c(Nc3ccc4c(n3)NC(=O)C(C)(C)O4)n2)cc(OC)c1OC,"binding, competition with immobilised ligand",10 µM,inhibition,95%
Cn1cncc1[C@@](O)(COc1ccc(C#N)cc1-c1ccc(OC(F)(F)F)cc1)c1ccc(C#N)cc1,"cell-free assay, competition with immobilised ligand",1 µM,remaining binding,97%
Cc1nn(C)cc1-c1nc2c(N3CCN(Cc4ccc(Cl)cc4)CC3)c(Cl)cnc2[nH]1,"binding, competition with immobilised ligand",1 µM,remaining binding,80%
Nc1ncc(-c2nc(N3CCOCC3)nc(N3CCOCC3)n2)c(C(F)F)n1,"binding, competition with immobilised ligand",10 µM,remaining binding,76%
CC(C)(C)c1cc(C=C(C#N)C#N)cc(Br)c1O,"enzyme activity, inhibitor",0.5 µM,remaining activity,108%
N#CC1(c2ccccn2)CCN(Cc2cc(C(=O)O)c(=O)n3ccccc23)CC1,"cell-free assay, competition with immobilised ligand",1 µM,remaining binding,99%
O=c1[nH]c2ccccc2n1C1CCN(Cc2ccc(-c3[nH]c4cc5ncnc5cc4nc3-c3ccccc3)cc2)CC1,cell-free assay,0.5 µM,remaining signal,99%
COc1ncccc1-c1cnn2ccc(N3CCN(C(=O)OC(C)C)CC3)nc12,"binding, competition with immobilised ligand",1 µM,remaining binding,86%
